# MC4R antag cAMP – MC4R antagonists of cAMP signaling, primary screen, cell-based, TR-FRET, antagonist arm of biased-ligand search; MC4R-expressing cells, MTII-stimulated cAMP, LANCE TR-FRET; inhibition, % at 6.5 µM; actives 0.48% (n = 360,000); AID 540295, 2011;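 active = inhibition above its plate's cutoff, the mean of tested wells on that plate plus 3 SD, cut at about 29% in these data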
#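 system = U2OS cells with stable human MC4R expression | also added = Melanotan II challenge after compound preincubation | dosing = one concentration, 6.5 µM nominal | incubation = compound 30 min, challenge 1 h, detection 1 h | measured by = TR-FRET with Eu-cAMP and labeled anti-cAMP, 671 nm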
# FXN GAA850 act – FXN promoter activators, primary screen, cell-based, luciferase luminescence, HEK293 lucGAA850; HEK293 lucGAA850 FXN promoter luciferase reporter, 24 h; percent of 10 µM SAHA response; activation, % at 6 µM; actives 0.56% (n = 360,000); AID 540364, 2011;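 active = activation above the average of all compounds screened plus 3 SD, cutoff fixed separately per campaign, cut at about 7.5% in these data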
# MC4R ag barr – MC4R agonists recruiting beta-arrestin, primary screen, cell-based, luminescence, agonist arm of biased-ligand search. activation, % at 8.9 µM. actives 0.98% (n = 360,000). AID 540308, 2011. U2OS MC4R beta-arrestin complementation; percent of melanotan II response, DMSO zero;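 active = activation above a per-plate cutoff, the mean activation of sample wells on that plate plus 3 SD, cut at about 8% in these data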
# AHR act – AHR activators, primary screen, cell-based, luminescence, luciferase reporter, human. activation, % at 5 µM. AID 2796, 2010. actives 2.5% (n = 320,000). AHR-responsive luciferase reporter cells; in the data active = activation above about 47%
# HTR2A ag – mouse Htr2a agonists via beta-arrestin recruitment, primary screen, cell-based, luminescence; 5-hydroxytryptamine receptor 2A (Mus musculus), P35363; CHO-K1 mHTR2A beta-arrestin complementation; percent of 30 µM serotonin response; activation, % at 7.6 µM; actives 0.66% (n = 360,000);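 active = activation above a run cutoff, the mean activation of all tested compounds plus 3 SD, cut at about 14% in these data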
# Target sequence (P35363 whole entry, looked up): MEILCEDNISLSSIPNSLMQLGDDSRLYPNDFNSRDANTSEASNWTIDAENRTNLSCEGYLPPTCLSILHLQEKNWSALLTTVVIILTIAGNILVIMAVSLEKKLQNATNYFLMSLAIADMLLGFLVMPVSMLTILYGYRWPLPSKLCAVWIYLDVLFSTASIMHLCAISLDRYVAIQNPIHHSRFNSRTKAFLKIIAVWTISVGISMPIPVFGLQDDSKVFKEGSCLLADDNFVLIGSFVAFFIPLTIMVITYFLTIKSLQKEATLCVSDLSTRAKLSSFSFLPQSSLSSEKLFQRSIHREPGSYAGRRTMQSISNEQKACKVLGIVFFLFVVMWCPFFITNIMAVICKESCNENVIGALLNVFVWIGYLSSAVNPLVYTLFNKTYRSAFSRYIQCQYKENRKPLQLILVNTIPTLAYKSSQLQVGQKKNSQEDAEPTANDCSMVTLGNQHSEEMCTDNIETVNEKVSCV
# cAMP nonselect – nonselective cAMP signaling inhibitors, parental cells, counter-screen for MC4R biased antagonist project, cell-based, TR-FRET, U2OS, forskolin, triplicate; inhibition, % at 6.5 µM; AID 602193, 2012; actives 26% (n = 1,600); LANCE TR-FRET; shares compounds with MC4R antag cAMP;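 active = mean inhibition over triplicates above the low-control well mean plus 3 SD, set per campaign, cut at about 13% in these data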;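 also: signal is single emission at 671 nm which falls as cellular cAMP rises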
# MC4R antag conf – MC4R cAMP antagonists, retest, confirmation, cell-based, TR-FRET | actives 27% (n = 1,600) | MC4R-expressing cells, MTII-stimulated cAMP | shares compounds with MC4R antag cAMP | AID 602195, 2012 | inhibition, % at 6.5 µM; in the data active = inhibition above about 29%
# Numbers stand for hits; n = inactive; x = no result shown; ! = not confirmed by another sample. Only some compounds are listed: those with a hit (about 4.7% of all), similar ones and a draw of the others.
SMILES,MC4R antag cAMP,FXN GAA850 act,MC4R ag barr,AHR act,HTR2A ag,cAMP nonselect,MC4R antag conf
CC(=O)c1ccc(S(=O)(=O)N2CCN(C(=O)CSc3ccc(C)c(C)c3)CC2)cc1,35,n,n,n,n,n,n
O=C(c1cc(-c2cccc(O)c2)on1)N1CCCC1,31,n,n,n,n,n,n
O=C(NC(c1ccccc1)c1cnccn1)C1CCN(CCOc2ccc(Cl)cc2Cl)CC1 (stereo not given),n,n,n,x,n,x,x
Cc1cccc(NC(=O)CCC(=O)Nc2nnc(C(F)(F)F)s2)c1,n,n,n,n,n,x,x
C#CCOCCOCCOCCNc1nc(N2CCN(C(=O)[C@H](CCC(=O)O)n3cc([C@@H](N)CCCCN)nn3)CC2)nc(N2CCN(C(=O)[C@H](CCCCN)n3cc([C@@H](N)CC(N)=O)nn3)CC2)n1,n,n,n,n,n,x,x
C=C(C)C1CC=C(C)/C(=N/NC(=O)COc2ccccc2Cl)C1 (stereo not given),33,n,n,n,n,n,n
Cc1ccc(C=NNc2nc3c([nH]2)c(=O)n(C)c(=O)n3C)cc1,43,n,n,x,n,n,n
OCCN1CCN(Cc2cc(Cl)c3cccnc3c2O)CC1,n,n,n,n,n,x,x
O=C(CN1C(=O)/C(=C/c2ccc(F)cc2)SC1=S)NC1C=CS(=O)(=O)C1 (stereo not given),n,n,n,n,n,x,x
CCOCC(=O)Nc1ccccc1C(=O)O,30,n,n,n,n,n,n
CN(C)S(=O)(=O)c1ccc(-c2csc(N/N=C/c3ccc(O)cc3)n2)cc1,32,n,9.8,n,n,n,29
CNc1ccccc1C(=O)OC(C)C(=O)Nc1ccc(Cl)cn1 (stereo not given),n,n,n,n,n,x,x
COc1cccc(OC)c1C(=O)NNC(=O)c1ccccc1-n1cccc1,n,n,n,n,n,x,x
Cc1cc2nnc(SCC(=O)N3CCCCCC3)n2c(N)n1,29,n,n,n,n,n,n
Cc1ccccc1COc1cccc(/C=N/NC(=O)c2nnn(-c3nonc3N)c2C)c1,31.7,n,n,n,n,n,n
CCOC(=O)[C@]12CCCC=C1N(Cc1cccc3ccccc13)C(=O)[C@H](CC(=O)N1CCN(C(=O)c3ccco3)CC1)C2,x,x,x,x,n,x,x
CC1=NOC(=O)/C1=C/c1ccc(O)cc1,35,n,n,n,n,n,n
CCN(CC)S(=O)(=O)c1ccc(NC(=O)COC(=O)c2cc(S(=O)(=O)Nc3ccc(OC)cc3)ccc2O)cc1,32,n,n,n,n,n,n
O=C(CSc1nnc(NC(=O)c2ccccc2Cl)s1)Nc1ccc2c(c1)oc1ccccc12,x,x,x,n,x,x,x
Cc1csc(CN(C)C(=O)CC2C(=O)NCCN2Cc2ccc(-c3ccccc3)cc2)n1 (stereo not given),28.9,n,n,n,n,n,n
CC(=O)N1CCC(C(=O)N2c3ccccc3N=C(c3ccc(C(F)(F)F)cc3)C2C(=O)NC2CCCC2)CC1 (stereo not given),x,x,x,x,n,x,x
CC(=O)Nc1ccc(C(=O)N2CCCC(c3cc(C(=O)NCc4cccnc4)no3)C2)cc1 (stereo not given),n,n,n,x,n,x,x
CCOC(=O)C1CCCN(C(=O)c2cccc([N+](=O)[O-])c2C)C1 (stereo not given),32,n,n,n,n,n,n
CCOC(=O)c1cnc2ccc(OCC)cc2c1N(C)Cc1ccccc1,30,n,n,n,n,n,31
COc1ccc(C(CNC(=O)c2cc(F)c(F)c(F)c2F)N2CCOCC2)cc1 (stereo not given),31,n,n,n,n,19,36
SMILES,MC4R antag cAMP,FXN GAA850 act,MC4R ag barr,AHR act,HTR2A ag,cAMP nonselect,MC4R antag conf
O=C(COC(=O)c1ccccc1C(=O)c1ccc(Cl)c([N+](=O)[O-])c1)NC1CCCCCC1,64,n,n,n,n,n,31
Cc1cc(NC(=O)CSc2nc(-c3ccccc3)c(C#N)c(=O)[nH]2)no1,35,n,n,n,n,26,50
CC1(C)CC(=O)C(C(C2=C(O)CC(C)(C)CC2=O)c2ccc(Br)s2)C(=O)C1 (stereo not given),39,n,n,n,n,n,n
CCOc1ccc(N2C(=O)C3C(c4ccccc4F)NN(C(=O)c4ccc(C)cc4)C3C2=O)cc1 (stereo not given),30,n,n,n,n,n,n
Cc1nc2ccc(C(=O)N(C)Cc3ccco3)cn2c1N(C)CC1CCCCC1,n,n,n,x,n,x,x
OC(COc1ccccc1)CN1CCCCC1 (stereo not given),n,n,n,x,n,x,x
CCOC(=O)[C@]12CCCC=C1N(Cc1cccc3ccccc13)C(=O)[C@H](CC(=O)N1CCCCC1)C2,x,x,x,x,n,x,x
Cc1noc(C)c1CSCC(=O)Oc1ccc(N(C)S(=O)(=O)c2ccc(Cl)cc2)cc1,n,n,n,n,n,x,x
CN(CC(=O)NCCCc1ccccc1)Cc1ccc(Br)cc1,30.1,n,n,n,n,n,n
CCN(C(=O)CSc1ncccn1)c1c(N)n(Cc2ccccc2)c(=O)[nH]c1=O,n,n,n,x,n,x,x
COc1ccc(C(=O)/C(=C\c2ccco2)N2C=CC=CC2=C(C#N)C#N)cc1,33,n,n,n,n,n,36
COc1cc(OC)cc(C(=O)NNS(=O)(=O)c2ccc(F)cc2)c1,n,n,n,n,n,x,x
O=C(COc1ccccc1)NC(=S)Nc1cccc(NC(=O)c2ccccc2Cl)c1,n,n,n,n,n,x,x
COc1ccc(-n2c(CN3CCC(C)CC3)nc3ccc([N+](=O)[O-])cc3c2=O)c(OC)c1,34,n,n,n,n,n,n
Cc1sc2nc(SCC(=O)NCc3ccco3)n(C)c(=O)c2c1C,n,n,n,n,n,x,x
CC(C)(C)C(=O)COC(=O)c1ccc2c(c1)C(=O)N(Cc1ccco1)C2=O,37,n,n,n,n,n,n
COC(=O)c1ccc(CN2CCc3ccc(NC(=O)c4ccncc4)cc3C2)cc1,29,n,n,n,n,n,n

# From PubChem BioAssay
